Experimental data of several laboratories.
Protocols differ between the studies behind these lines.
AXL: Tyrosine-protein kinase receptor UFO (AXL, Homo sapiens, UniProt P30530)
ADORA1: Adenosine receptor A1 (ADORA1, Homo sapiens, UniProt P30542)
RPS6KB2: Ribosomal protein S6 kinase beta-2 (RPS6KB2, Homo sapiens, UniProt Q9UBS0)

| SMILES | target | test | test system | setting | measurement | value |
| --- | --- | --- | --- | --- | --- | --- |
| CS(=O)(=NC#N)c1ccccc1Nc1nc(Nc2ccnc(CO)c2)ncc1Cl (stereo not drawn) | AXL | enzyme activity, inhibitor |  | 1 µM | remaining activity | 14.7% |
| C1=C/COCc2cc(ccc2OCCN2CCCC2)Nc2nccc(n2)-c2cccc(c2)COC/1 | Ephrin type-A receptor 4 (EPHA4, Homo sapiens, UniProt P54764) | binding |  | 0.1 µM | remaining binding | 100% |
| COc1nc(-c2cccc(-c3ccccc3)c2C)ccc1CNCCNC(=O)CCCCCCCCCCC(=O)N1CCN(CCNC(=O)c2cc3c(=O)n4cccc(C)c4nc3n(CCc3cccs3)c2=N)CC1 | Programmed cell death 1 ligand 1 (CD274, Homo sapiens, UniProt Q9NZQ7) | protein level, degrader, western blot | HL-60 | 1 µM | Dmax | 53.9% |
| NC/C(=C\F)COc1cccc(Cn2c(=S)[nH]c(=O)c3[nH]cnc32)c1 | ADORA1 | ligand displacement, radioligand |  | 10 µM | inhibition | < 50% |
| COc1ccc2oc(-c3ccc4nc(N)oc4c3)c/c(=N\c3ccccc3NC(=O)CCN)c2c1 | RPS6KB2 | binding |  | 1 µM | remaining binding | 93% |
| C#Cc1cc(-c2cc(Nc3nc(N[C@@H](C)c4ccc(F)cn4)ncc3Cl)n[nH]2)ccc1C=O | RAC-gamma serine/threonine-protein kinase (AKT3, Homo sapiens, UniProt Q9Y243) | enzyme activity, inhibitor |  | 0.2 µM | inhibition | 17.4% |
| CC(C)C[C@H](NC(=O)CNC(=O)[C@H](Cc1ccc(O)cc1)NC(=O)[C@H](CO)NC(=O)[C@H](Cc1c[nH]c2ccccc12)NC(=O)[C@H](Cc1c[nH]cn1)NC(=O)[C@@H]1CCC(=O)N1)C(=O)N[C@@H](CCCNC(=N)N)C(=O)N1CCC[C@H]1C(=O)NCC(N)=O | Gonadotropin-releasing hormone receptor (GNRHR, Homo sapiens, UniProt P30968) | inositol phosphate, agonist, TR-FRET | HEK-293T | 1 h | Emax | 100% |
| Cc1cc(F)cc2c(CCC(=O)N[C@@H]3C(=O)NC[C@H]3O)c(-c3ccc(F)cc3)[nH]c12 | ADORA1 | cell-free assay |  | 10 µM | inhibition | 4% |
| CCCCC(=O)Nc1ccc(-c2ccc3ncn(CCC)c(=O)c3c2)cn1 | Serine/threonine-protein kinase 32A (STK32A, Homo sapiens, UniProt Q8WU08) | binding, competition with immobilised ligand |  | 0.5 µM | remaining binding | 86% |
| CCN1/C(=C/C(C)=O)Sc2ccc(F)cc21 | ADORA1 | ligand displacement, radioligand |  | 10 µM | inhibition | 2.48% |
| C#Cc1cnc(Nc2ccc(CO)cc2)nc1Nc1ccccc1C(=O)NC | AXL | enzyme activity, inhibitor |  | 1 µM | remaining activity | 1.65% |
| Cc1cc(O)c(-c2ccc([C@@H](C)CN(C)C)cc2)c2c1[nH]c(=O)c1sccc12 | RPS6KB2 | enzyme activity, inhibitor |  | 0.1 µM | inhibition | -3.41% |
